High-throughput results: PubChem, Broad Institute
Only some compounds are listed: those with a hit (about 1.3% of all), similar ones and a draw of the others.
RAD52 anneal inh: inhibitors of human RAD52 DNA annealing. AID 651710. recombinant RAD52 DNA annealing, FRET fluorescence. inhibition, % at 18.7 µM. 360,000 compounds, 0.46% hits;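 active = every replicate showing at least 50% inhibition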
Target sequence (P43351 whole entry, looked up): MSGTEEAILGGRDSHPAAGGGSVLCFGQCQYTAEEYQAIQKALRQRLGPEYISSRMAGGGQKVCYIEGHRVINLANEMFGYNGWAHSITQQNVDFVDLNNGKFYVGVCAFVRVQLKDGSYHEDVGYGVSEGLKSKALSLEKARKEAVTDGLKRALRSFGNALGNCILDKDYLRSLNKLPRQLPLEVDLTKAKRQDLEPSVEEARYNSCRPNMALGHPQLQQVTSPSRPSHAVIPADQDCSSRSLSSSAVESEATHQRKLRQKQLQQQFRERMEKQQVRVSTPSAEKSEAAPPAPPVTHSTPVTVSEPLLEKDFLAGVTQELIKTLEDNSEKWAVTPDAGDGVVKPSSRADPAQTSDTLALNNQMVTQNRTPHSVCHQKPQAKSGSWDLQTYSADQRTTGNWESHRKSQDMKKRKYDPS
AF4-AF9 inh: blocks AF4 peptide binding to human AF9 | AID 651704 | AlphaScreen, biotin-AF4 peptide binding to FLAG-AF9 | P42568 | 350,000 compounds, 0.47% hits | inhibition, % at 10 µM;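 active = every replicate reaching a set inhibition limit, whatever the replicate mean, cut at about 25% in these data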;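 note: 0% = plate neutral control median and 100% = total signal loss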
INS-1E GSIS act: primary screen for activators of insulin secretion dependent on glucose, INS-1E cells, GLuc reporter luminescence | INS-1E GLuc reporter insulin secretion, 2-3 h | activation, % at 16.6 µM | 370,000 compounds, 0.61% hits | AID 743287;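 active = lowest replicate activation of at least 40%, so every replicate reaches that level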;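 note: 0% = median of neutral control wells and 100% = median of IBMX positive control wells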
S100A4 inh HTS: S100A4-myosin IIA interaction inhibition; P26447; inhibition, % at 10.7 µM; 360,000 compounds, 0.14% hits; S100A4/TAMRA-MyoIIA peptide fluorescence polarization;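 active = mean inhibition of at least 70% across replicates, with every replicate also reaching that level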
Target sequence (P26447 whole entry, looked up): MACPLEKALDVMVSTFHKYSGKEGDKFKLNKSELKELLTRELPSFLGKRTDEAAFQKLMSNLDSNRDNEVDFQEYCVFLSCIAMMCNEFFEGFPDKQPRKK
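Test system – S100A4 monomer (human) · Compound – single-point compound testing · Schedule – 5 min incubation before reading · Probe or stimulus – TAMRA-labelled myosin IIA heavy-chain peptide probe, 5 nM · Benchmarks – neutral control DMSO, positive control TFP · Medium – Calcium-containing HEPES buffer, pH 7.2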
RAD54 branch: inhibitors of human RAD54 branch migration | inhibition, % at 10.4 µM | 360,000 compounds, 0.14% hits | RAD54 Holliday junction branch migration, FAM/BHQ fluorescence | AID 602329 | Q92698;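 active = mean normalized replicate activity at least 40 and at least half of replicates scoring 40 or more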;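 note: 0% = median of neutral control wells and 100% = median of positive control wells; inhibitors cause a drop in the FAM fluorescence signal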
Numbers without * were called inactive; u = inconclusive; x = no result shown; ! = not confirmed by another sample.

SMILES	RAD52 anneal inh	AF4-AF9 inh	INS-1E GSIS act	S100A4 inh HTS	RAD54 branch
COc1cc2c(cc1OC)[C@H](C)N(C(=O)NCc1ccccc1)CC2	-13.5	0.6	54.2*	-2.0	4.4
CC(=O)Nc1ccc(/C(C)=N/Nc2nc(Nc3ccccc3)nc(N3CCOCC3)n2)cc1	-3.9	5.3	-8.9	1.0	x
CS(=O)(=O)c1ccc(OCCCN2CCC(C(O)(c3ccccc3)c3ccccc3)CC2)cc1	2.0	x	-38.6	0.3	x
COc1ccccc1-c1ccc(C2[C@@H]3CN(S(=O)(=O)c4ccccc4OC)C[C@H]2N3)cc1 (some centres undefined)	48.4	0.6	10.4	6.5	x
CCN(C[C@@H]1[C@@H](c2ccccc2)[C@H](CO)N1C(C)=O)C(=O)c1ccccn1	-5.8	-2.5	5.9	11.0	0.8
C[C@@H]1CCCCO[C@@H](CN(C)Cc2ccc(C(F)(F)F)cc2)[C@H](C)CN([C@H](C)CO)C(=O)c2cc(N(C)C)ccc2O1	-4.5	40.1*	-6.9	10.5	-2.6
Cn1cnc(CCNC(=O)C[C@H]2CC[C@H]3[C@@H](COC[C@@H](O)CN3C(=O)C3CCCC3)O2)c1	-25.4	-1.7	7.1	-32.1	-13.8
O=S(=O)(c1ccc(F)cc1)N1C[C@H]2[C@@H](c3ccccc31)[C@H](CO)N2Cc1ccccc1Cl	-285.4	4.0	-2.0	99.6*	-12.3
CCCC(=O)Nc1ccc2c(c1)C(=O)N(C)C[C@@H](OC)[C@@H](C)CN(Cc1ccccc1)[C@H](C)CO2	8.0	1.3	-12.4	-90.4	0.0
CCOc1ccc(/C=C2\SC(=S)N(NS(=O)(=O)c3ccc(C)cc3)C2=O)cc1OC	-21.8	6.4	41.9*	0.3	-7.9
O=C(C[C@@H]1CC[C@@H](NC(=O)CC2CC2)[C@H](CO)O1)NCc1ccccc1	10.9	-0.9	19.4	9.3	x
C[C@@H]1CCCCO[C@H](CN(C)CC2CC2)[C@H](C)CN([C@@H](C)CO)C(=O)c2cc(NC(=O)Nc3ccc(F)cc3)ccc2O1	24.4	16.4	-4.9	10.2	5.4
COc1ccc2c3c([nH]c2c1)[C@H](CO)N(Cc1ccccc1)CC31CCN(CC2CC2)CC1	32.8	26.1*	13.9	8.0	x
COc1ccc(S(=O)(=O)Nc2ccc3c(c2)C(=O)N([C@@H](C)CO)C[C@@H](C)[C@H](CN(C)Cc2ccc(C(=O)Nc4ccccc4N)cc2)OCCCC[C@@H](C)O3)cc1	55.3*	-0.4	-4.8	-5.0	-2.5
S=C(NCc1ccccc1)N1CCCCC1	6.9	-0.1	-9.3	-2.7	x
CC1CCCN(c2nc(NCc3ccco3)nc(N)c2[N+](=O)[O-])C1 (centres undefined)	-11.7	u	27.0	-0.9	x
O=C(CN1CCCCC1)Nc1ccccc1	x	x	x	x	0.3
CN(C)CC#Cc1ccc([C@H]2[C@@H](CO)N3CCCCN(CC4CCOCC4)C[C@H]23)cc1	62.3*	8.8	23.4	3.8	-7.8
CCOC(=O)c1c(NC(=O)c2ccc(S(=O)(=O)N3CCOCC3)cc2)sc2c1CC(C)(C)NC2(C)C	-12.8	-3.2	5.7	-1.1	3.0
CCOC(=O)c1c(C)[nH]c(C(C)=NNC(=O)c2cccs2)c1C	-13.8	2.8	53.8*	-4.2	-4.6
CCOCCCNC(=O)c1cc2c(=O)n(CC)c3ccccc3c2s1	-14.6	-1.6	x	1.0	2.8
CCSc1ccc(-c2nn(-c3ccccc3)cc2/C=C(/C#N)C(=O)NCCCOC)cc1	x	x	63.9*	x	x
C[C@@H]1CN([C@H](C)CO)C(=O)c2cc(C#Cc3ccccc3F)cnc2O[C@H]1CN(C)C(=O)Cc1cccnc1	-3.9	-3.5	-8.0	6.0	3.3
O=C(CSc1c(Cl)cccc1Cl)NC1CCCc2ccccc21 (centres undefined)	-19.9	-4.9	40.8*	-1.9	2.4
C[C@@H]1CN([C@@H](C)CO)C(=O)Cc2cc(NC(=O)C3CC3)ccc2O[C@@H]1CN(C)S(=O)(=O)c1cccs1	1.5	-3.7	3.1	-44.1	-1.3
SMILES	RAD52 anneal inh	AF4-AF9 inh	INS-1E GSIS act	S100A4 inh HTS	RAD54 branch
O=C(Nc1ccc(F)cc1)N1[C@@H]2CNC[C@H]1C2c1ccc(-c2ccccc2)cc1 (some centres undefined)	54.9*!	3.0	-3.8	3.3	x
CCOc1ccc(CCNS(=O)(=O)c2cn(C)cn2)cc1OCC	-4.2	0.1	60.0*	-1.1	-10.9
CC(=O)N1CCCCN2[C@@H](CO)[C@H](c3ccc(-c4cccc(C(=O)N(C)C)c4)cc3)[C@@H]2C1	-5.9	-4.2	24.8	102.5*	2.1
O=C(/C=C/c1ccccc1)Nc1ccc2c(c1)C(=O)NC2=O	-3.8	50.1*	-1.8	-4.8	-5.8
CNC[C@H]1Oc2cc(C#Cc3ccc(OC)cc3)ccc2S(=O)(=O)N([C@@H](C)CO)C[C@@H]1C	52.1*	10.4	3.5	55.4	1.7
COc1cccc(-c2csc3ncnc(Sc4nnnn4C)c23)c1	-16.0	0.9	52.9*	-6.4	-6.3
C[C@H](CO)N1C[C@H](C)[C@H](CN(C)S(=O)(=O)c2cccs2)Oc2ccc(NC(=O)c3ccncc3)cc2C1=O	-10.2	-2.2	11.9	-49.2	-6.3
Cc1ccc(S(=O)(=O)N[C@@H]2CC[C@@H](CCn3cc(-c4cccnc4)nn3)O[C@@H]2CO)cc1	-10.0	-3.7	-5.1	-2.1	-1.8
COc1ccc(NC(=O)N(C)C[C@@H]2OCCCC[C@@H](C)Oc3ccc(NS(=O)(=O)c4ccccc4)cc3C(=O)N([C@H](C)CO)C[C@@H]2C)cc1	84.7*	-0.7	15.9	-8.7	2.5
O=C(Cc1ccc(NC(=O)C2CCCN(C(=O)c3ccccc3)C2)cc1)Nc1cccc(C(=O)N2CCCCC2)c1 (centres undefined)	-79.4	x	79.4*	1.2	x
CCN(CC)CCn1c(=N)n(CC(O)COc2ccccc2)c2ccccc21 (centres undefined)	1.8	0.4	51.2*	2.9	-6.1
C[C@H]1CCCCO[C@H](CN(C)Cc2ccc(C(F)(F)F)cc2)[C@@H](C)CN([C@@H](C)CO)C(=O)c2cc(NS(=O)(=O)c3cccs3)ccc2O1	-29.3	-3.8	-27.6	-4.6	-1.8
COc1cccc(CN2CC3(CN(C)C3)c3c([nH]c4cc(OC)ccc34)[C@@H]2CO)c1	34.5	14.2	22.1	115.8*	x
COc1ccc(-n2c(=S)[nH]c3cc(C(=O)Nc4ccc(OC)c(OC)c4)ccc3c2=O)cc1	x	x	75.5*	x	5.2
COc1ccc(NC(=O)N(C)C[C@@H]2OCCCC[C@@H](C)Oc3ccc(NS(=O)(=O)c4ccccc4)cc3C(=O)N([C@@H](C)CO)C[C@H]2C)cc1	-64.4	0.5	-4.3	-1.4	1.9
